Measured values taken from ChEMBL document CHEMBL3286372, “Design, synthesis and structure-activity relationship of novel semi-synthetic flavonoids as antiproliferative agents” (2014).

Assays:
[1] = Growth inhibition of human MOLT4 cells at 10 uM after 48 hrs by sulforhodamine B assay relative to control; type: functional; details: MOLT-4, 48 h, read-out: GI
Summary of the method: (§1)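 NCI-60 primary screen at a single 10 µM dose. Continuous 48 h exposure, with growth or viability estimated by sulforhodamine B protein staining. Reported as percent growth inhibition of treated cells relative to untreated growth.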

[2] = tested on: RPMI-8226; test: Growth inhibition of human RPMI8226 cells at 10 uM after 48 hrs by sulforhodamine B assay relative to control; type: functional; details: RPMI-8226, 48 h, read-out: GI; summary of the method: as §1
[3] = tested on: SR; test: Growth inhibition of human SR cells at 10 uM after 48 hrs by sulforhodamine B assay relative to control; type: functional; details: read-out: GI; summary of the method: as §1
[4] = tested on: HCT-116; test: Growth inhibition of human HCT116 cells at 10 uM after 48 hrs by sulforhodamine B assay relative to control; type: functional; details: HCT-116, 48 h, read-out: GI
Summary of the method: (§2)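 NCI-60 primary screen at a single dose of 10 µM with 48 h continuous exposure. Growth or viability read by sulforhodamine B protein staining and expressed as percent growth inhibition versus untreated cells.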

[5] = tested on: KM12; test: Growth inhibition of human KM12 cells at 10 uM after 48 hrs by sulforhodamine B assay relative to control; type: functional; details: KM12, 48 h, read-out: GI; summary of the method: as §2
[6] = tested on: MDA-MB-435; test: Growth inhibition of human MDA-MB-435 cells at 10 uM after 48 hrs by sulforhodamine B assay relative to control; type: functional; details: MDA-MB-435, 48 h, read-out: GI; summary of the method: as §2
[7] = tested on: DU-145; test: Growth inhibition of human DU145 cells at 10 uM after 48 hrs by sulforhodamine B assay relative to control; type: functional; details: DU-145, 48 h, read-out: GI; summary of the method: as §2
[8] = tested on: MCF7; test: Growth inhibition of human MCF7 cells at 10 uM after 48 hrs by sulforhodamine B assay relative to control; type: functional; details: MCF7, 48 h, read-out: GI; summary of the method: as §2
[9] = tested on: NCI-H23; test: Growth inhibition of human NCI-H23 cells at 10 uM after 48 hrs by sulforhodamine B assay relative to control; type: functional; details: NCI-H23, 48 h, read-out: GI; summary of the method: as §1
[10] = tested on: SNB-75; test: Growth inhibition of human SNB75 cells at 10 uM after 48 hrs by sulforhodamine B assay relative to control; type: functional; details: SNB-75, 48 h, read-out: GI; summary of the method: as §1
[11] = Growth inhibition of human LOXIMVI cells at 10 uM after 48 hrs by sulforhodamine B assay relative to control; type: functional; details: LOX IMVI, read-out: GI; summary of the method: as §2
[12] = Growth inhibition of human OVCAR8 cells at 10 uM after 48 hrs by sulforhodamine B assay relative to control; type: functional; details: OVCAR-8, 48 h, read-out: GI; summary of the method: as §1
[13] = Growth inhibition of human NCI-ADR-RES cells at 10 uM after 48 hrs by sulforhodamine B assay relative to control; type: functional; details: read-out: GI; summary of the method: as §1
[14] = tested on: CAKI-1; test: Growth inhibition of human CAKI-1 cells at 10 uM after 48 hrs by sulforhodamine B assay relative to control; type: functional; details: CAKI-1, 48 h, read-out: GI; summary of the method: as §2
[15] = Growth inhibition of human RXF393 cells at 10 uM after 48 hrs by sulforhodamine B assay relative to control; type: functional; details: RXF 393, 48 h, read-out: GI; summary of the method: as §1
[16] = tested on: SR; test: Growth inhibition of human SR cells after 48 hrs by coulter counting analysis; type: functional
Summary of the method: (§3)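 Five-dose NCI-60 follow-up, 0.01–100 µM, made from DMSO stock in buffered saline (final DMSO <1%), in duplicate wells. Cells in RPMI 1640 with 10% FBS at 6×10^4 cells/ml, 37 °C, 5% CO2, 48 h. Cells diluted tenfold in saline, Coulter-counted and corrected for dilution. GI50, TGI and LC50 taken from log concentration–percent growth curves.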

[17] = Growth inhibition of human […] cells after 48 hrs by coulter counting analysis; type: functional
Summary of the method: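 NCI five-dose screen at 0.01-100 µM, diluted from DMSO stocks in buffered saline (final DMSO <1%). Cells at 6×10^4 cells/ml in RPMI 1640 with 10% FBS, in duplicate wells, at 37 °C under 5% CO2 for 48 h. Cells diluted tenfold in saline and Coulter-counted. GI50, TGI and LC50 taken from log concentration-growth inhibition curves.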

[18] = Growth inhibition of human PC549 cells after 48 hrs by coulter counting analysis; type: functional; summary of the method: as §3
[19] = tested on: HL-60(TB); test: Growth inhibition of human HL-60(TB) cells at 10 uM after 48 hrs by sulforhodamine B assay relative to control; type: functional; details: HL-60, 48 h, read-out: GI
Summary of the method: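 Single-dose primary screen at 10 µM across the NCI 60 panel, 48 h continuous exposure. Growth estimated by sulforhodamine B protein staining and reported as percentage growth inhibition relative to untreated control.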

[20] = tested on: SF-268; test: Growth inhibition of human SF268 cells at 10 uM after 48 hrs by sulforhodamine B assay relative to control; type: functional; details: SF-268, 48 h, read-out: GI; summary of the method: as §1
[21] = Growth inhibition of human OVCAR3 cells at 10 uM after 48 hrs by sulforhodamine B assay relative to control; type: functional; details: OVCAR-3, 48 h, read-out: GI; summary of the method: as §1
[22] = tested on: ACHN; test: Growth inhibition of human ACHN cells at 10 uM after 48 hrs by sulforhodamine B assay relative to control; type: functional; details: read-out: GI; summary of the method: as §2
[23] = tested on: PC-3; test: Growth inhibition of human PC3 cells at 10 uM after 48 hrs by sulforhodamine B assay relative to control; type: functional; details: PC-3, 48 h, read-out: GI; summary of the method: as §1
[24] = Growth inhibition of human HCT15 cells at 10 uM after 48 hrs by sulforhodamine B assay relative to control; type: functional; details: HCT-15, 48 h, read-out: GI; summary of the method: as §2
[25] = tested on: Ehrlich; test: Antitumor activity against mouse EAC cells allografted in BALB mouse assessed as tumor growth inhibition at 6 mg/kg, ip for 5 days relative to control; type: functional; details: 120 h, route intraperitoneal, read-out: TGI
Summary of the method: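 Female BALB mice; Ehrlich ascites carcinoma cells, 2×10^5 cells/mouse in 0.2 ml saline, injected s.c. into the left hind leg and grown 2 wk. Daily i.p. saline (control), 3 or 6 mg/kg for 5 days. Caliper size V = 0.4×a(b)^2, taken just before the first dose and 24 h after the last. Mean ± SEM, n = 6; ANOVA with Tukey-Kramer.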

[26] = tested on: Mus musculus; test: Decrease in cyclin D1 level in tumor of BALB mouse allografted with mouse EAC cells at 6 mg/kg, ip for 5 days competitive ELISA relative to control; type: functional, Ehrlich; parameters: scale not given: the % may be the effect or the level left; details: route intraperitoneal
Summary of the method: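 Mice bearing s.c. Ehrlich tumours (2×10^5 EAC cells, grown 2 wk) were given daily i.p. saline, 3 or 6 mg/kg for 5 days. Tumours were excised, washed in cold saline and blotted, and a 10% homogenate was made in phosphate buffered saline. Cyclin D1 was measured by competitive ELISA with samples in duplicate. Mean ± SEM, n = 6.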

[27] = tested on: U-251; test: Growth inhibition of human U251 cells at 10 uM after 48 hrs by sulforhodamine B assay relative to control; type: functional; details: U-251, 48 h, read-out: GI
Summary of the method: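 NCI-60 primary single-dose screen at 10 µM with continuous 48 h exposure. Cell viability/growth read by sulforhodamine B protein staining. Reported as percent growth inhibition relative to untreated cells.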

Compound | inhibition of growth at 10 µM [1] | inhibition of growth at 10 µM [2] | inhibition of growth at 10 µM [4] | inhibition of growth at 10 µM [5] | inhibition of growth at 10 µM [7] | inhibition of growth at 10 µM [8] | inhibition of growth at 10 µM [10] | inhibition of growth at 10 µM [12] | inhibition of growth at 10 µM [13] | GI50 [16] | other results
COc1ccccc1/C=C/C(=O)c1c(O)cc2occc2c1OC | 66% | 86% | 66% | 63% | 78% | 60% | – | – | – | – | inhibition of growth at 10 µM [3]: 62%; inhibition of growth at 10 µM [6]: 74%
C=CCc1c2c(c(OC)c3ccoc13)C(=O)/C(=C/c1ccccc1OC)O2 | – | 71% | 79% | – | 65% | 67% | 64% | 61% | 65% | 3.16 µM | inhibition of growth at 10 µM [9]: 80%; inhibition of growth at 10 µM [11]: 62%; inhibition of growth at 10 µM [14]: 62%; inhibition of growth at 10 µM [15]: 75%
C=CCc1c(O)c(C(=O)/C=C/c2ccc(Cl)cc2)c(OC)c2ccoc12 | – | – | – | – | – | – | – | – | – | 2.77 µM | –
COc1c(C(=O)/C=C/c2ccc(Cl)cc2)c(O)c(Br)c2occc12 | – | – | – | – | – | – | – | – | – | – | GI50 [17]: 3.12 µM; GI50 [18]: 2.54 µM
COc1c2occc2c(OC)c2c(=O)c(CN3CCOCC3)c(/C=C/c3ccc(Cl)cc3)oc12 | 93% | 60% | – | – | – | – | – | 60% | – | – | inhibition of growth at 10 µM [19]: 60%; inhibition of growth at 10 µM [20]: 67%; inhibition of growth at 10 µM [21]: 68%; inhibition of growth at 10 µM [22]: 66%; inhibition of growth at 10 µM [14]: 61%; inhibition of growth at 10 µM [23]: 72%
COc1c(C(=O)/C=C/c2ccccc2)c(O)cc2occc12 | 89% | 86% | 68% | 64% | 75% | 76% | 86% | – | 68% | 3.27 µM | inhibition of growth at 10 µM [3]: 72%; inhibition of growth at 10 µM [6]: 68%
COc1c2occc2c(OC)c2c(=O)c(CN3CCOCC3)c(/C=C/c3ccc(N(C)C)cc3)oc12 | 88% | 80% | 82% | 73% | 93% | – | 99% | 80% | 87% | – | inhibition of growth at 10 µM [19]: 64%; inhibition of growth at 10 µM [9]: 80%; inhibition of growth at 10 µM [24]: 67%; GI50 [17]: 1.68 µM; GI50 [18]: 2.87 µM; inhibition in vivo at 6 mg/kg [25]: 57.1%; Activity [26]: 59.1%; inhibition of growth at 10 µM [27]: 69%; inhibition of growth at 10 µM [11]: 65%; inhibition of growth at 10 µM [21]: 88%; inhibition of growth at 10 µM [22]: 89%; inhibition of growth at 10 µM [23]: 87%
C=CCc1c(O)c(C(=O)/C=C/c2ccccc2)c(OC)c2ccoc12 | – | – | – | – | – | – | – | – | – | 2.15 µM | –
